Test results as given in ChEMBL document CHEMBL3596195, “Novel cajaninstilbene acid derivatives as antibacterial agents” (Eur J Med Chem, 2015).
≈ marks a conversion by molar mass, not a printed value.

Columns and labels:
Staphylococcus aureus [1] = assay: Antibacterial activity against Staphylococcus aureus ATCC25923 assessed as bacterial growth inhibition after 24 hrs by broth dilution method; type: functional; details: ATCC25923, 24 h
[2] = tested on: Staphylococcus epidermidis; assay: Antibacterial activity against Staphylococcus epidermidis ATCC12228 assessed as bacterial growth inhibition after 24 hrs by broth dilution method; type: functional; details: ATCC12228, 24 h
Bacillus subtilis [3] = assay: Antibacterial activity against Bacillus subtilis ATCC6633 assessed as bacterial growth inhibition after 24 hrs by broth dilution method; type: functional; details: ATCC6633, 24 h
Escherichia coli = assay: Antibacterial activity against Escherichia coli ATCC25922 assessed as bacterial growth inhibition after 24 hrs by broth dilution method; type: functional; details: ATCC25922, 24 h
Proteus vulgaris = assay: Antibacterial activity against Proteus vulgaris ATCC49101 assessed as bacterial growth inhibition after 24 hrs by broth dilution method; type: functional; details: ATCC49101, 24 h
Pseudomonas aeruginosa = assay: Antibacterial activity against Pseudomonas aeruginosa ATCC2785 assessed as bacterial growth inhibition after 24 hrs by broth dilution method; type: functional; details: ATCC2785, 24 h
Staphylococcus aureus [4] = assay: Antibacterial activity against methicillin-resistant Staphylococcus aureus ATCC43300 assessed as bacterial growth inhibition after 24 hrs by broth dilution method; type: functional; details: ATCC43300, 24 h
Staphylococcus aureus [5] = assay: Antibacterial activity against methicillin-resistant Staphylococcus aureus ATCC523512 assessed as bacterial growth inhibition after 24 hrs by broth dilution method; type: functional; details: ATCC523512, 24 h
Staphylococcus aureus [6] = assay: Antibacterial activity against methicillin-resistant Staphylococcus aureus ATCC425055 assessed as bacterial growth inhibition after 24 hrs by broth dilution method; type: functional; details: ATCC425055, 24 h
Staphylococcus aureus [7] = assay: Antibacterial activity against methicillin-resistant Staphylococcus aureus ATCC513045 assessed as bacterial growth inhibition after 24 hrs by broth dilution method; type: functional; details: ATCC513045, 24 h
Staphylococcus aureus [8] = assay: Antibacterial activity against methicillin-resistant Staphylococcus aureus ATCC62202 assessed as bacterial growth inhibition after 24 hrs by broth dilution method; type: functional; details: ATCC62202, 24 h
Staphylococcus aureus [9] = assay: Antibacterial activity against methicillin-resistant Staphylococcus aureus ATCC51033 assessed as bacterial growth inhibition after 24 hrs by broth dilution method; type: functional; details: ATCC51033, 24 h
Staphylococcus aureus [10] = assay: Antibacterial activity against methicillin-resistant Staphylococcus aureus ATCC52056 assessed as bacterial growth inhibition after 24 hrs by broth dilution method; type: functional; details: ATCC52056, 24 h
Staphylococcus aureus [11] = assay: Antibacterial activity against methicillin-resistant Staphylococcus aureus ATCC515992 assessed as bacterial growth inhibition after 24 hrs by broth dilution method; type: functional; details: ATCC515992, 24 h
Staphylococcus aureus [12] = assay: Antibacterial activity against methicillin-resistant Staphylococcus aureus ATCC510019 assessed as bacterial growth inhibition after 24 hrs by broth dilution method; type: functional; details: ATCC510019, 24 h
Staphylococcus aureus [13] = assay: Ratio of penicillin MIC to compound MIC for Staphylococcus aureus ATCC25923 after 24 hrs by broth dilution method; type: functional
[14] = tested on: Staphylococcus epidermidis; assay: Ratio of norfloxacin MIC to compound MIC for Staphylococcus epidermidis ATCC12228 after 24 hrs by broth dilution method; type: functional
[15] = Cytotoxicity against mouse RAW264.7 cells assessed as cell viability at 8 ug/ml after 72 hrs by MTT assay; type: cell-based; details: read-out: Activity
In short: (§1)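 Mouse RAW 264.7 macrophages grown in DMEM with 10% FBS, 2 mM L-glutamine and penicillin/streptomycin at 37 °C, 5% CO2. Seeded at 10,000 cells/well for 12 h. Compound diluted 1000× from DMSO stock into 1% FBS medium (DMSO under 0.1%), over a concentration gradient, 72 h exposure. MTT formazan dissolved in DMSO for 45 min, absorbance read at 562 nm. Quadruplicate wells, at least three runs (N = 12).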

RAW264.7 = assay: Cytotoxicity against mouse RAW264.7 cells assessed as inhibition of cell viability after 72 hrs by MTT assay; type: cell-based; details: RAW264.7, 72 h; in short: as §1
[16] = Selectivity index, ratio of IC50 for mouse RAW264.7 cells to MIC for Staphylococcus aureus ATCC25923; type: toxicity; details: read-out: Selectivity Index
In short: (§2)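 SI = IC50 in mouse RAW 264.7 macrophages divided by broth-dilution MIC. For cytotoxicity, cells in DMEM/10% FBS/2 mM L-glutamine were seeded at 10,000/well for 12 h. They were then dosed across a concentration gradient in 1% FBS medium with DMSO below 0.1% for 72 h. Read-out was MTT, absorbance 562 nm, 4 wells × at least 3 runs.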

[17] = Selectivity index, ratio of IC50 for mouse RAW264.7 cells to MIC for Staphylococcus epidermidis ATCC12228; type: toxicity; details: read-out: Selectivity Index; in short: as §2
[18] = Selectivity index, ratio of IC50 for mouse RAW264.7 cells to MIC for Bacillus subtilis ATCC6633; type: toxicity; details: read-out: Selectivity Index; in short: as §2
[19] = Selectivity index, ratio of IC50 for mouse RAW264.7 cells to MIC for methicillin-resistant Staphylococcus aureus ATCC43300; type: toxicity; details: read-out: Selectivity Index; in short: as §2
[20] = Selectivity index, ratio of IC50 for mouse RAW264.7 cells to MIC for methicillin-resistant Staphylococcus aureus ATCC523512; type: toxicity; details: read-out: Selectivity Index; in short: as §2
[21] = Selectivity index, ratio of IC50 for mouse RAW264.7 cells to MIC for methicillin-resistant Staphylococcus aureus ATCC425055; type: toxicity; details: read-out: Selectivity Index; in short: as §2
[22] = Selectivity index, ratio of IC50 for mouse RAW264.7 cells to MIC for methicillin-resistant Staphylococcus aureus ATCC513045; type: toxicity; details: read-out: Selectivity Index; in short: as §2
[23] = Selectivity index, ratio of IC50 for mouse RAW264.7 cells to MIC for methicillin-resistant Staphylococcus aureus ATCC62202; type: toxicity; details: read-out: Selectivity Index; in short: as §2
[24] = Selectivity index, ratio of IC50 for mouse RAW264.7 cells to MIC for methicillin-resistant Staphylococcus aureus ATCC51033; type: toxicity; details: read-out: Selectivity Index; in short: as §2
[25] = Selectivity index, ratio of IC50 for mouse RAW264.7 cells to MIC for methicillin-resistant Staphylococcus aureus ATCC52056; type: toxicity; details: read-out: Selectivity Index; in short: as §2
[26] = Selectivity index, ratio of IC50 for mouse RAW264.7 cells to MIC for methicillin-resistant Staphylococcus aureus ATCC515992; type: toxicity; in short: as §2
[27] = Selectivity index, ratio of IC50 for mouse RAW264.7 cells to MIC for methicillin-resistant Staphylococcus aureus ATCC510019; type: toxicity; details: read-out: Selectivity Index; in short: as §2
[28] = tested on: Staphylococcus epidermidis; assay: Ratio of penicillin MIC to compound MIC for Staphylococcus epidermidis ATCC12228 after 24 hrs by broth dilution method; type: functional
In short: (§3)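 MICs came from broth double dilution from 256 µg/mL in 5×10^5 cells/mL culture, 37 °C, 24 h, read visually as the lowest concentration without turbidity. The ratio is the reference antibiotic's MIC over the compound's MIC.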

Staphylococcus aureus [29] = assay: Ratio of norfloxacin MIC to compound MIC for Staphylococcus aureus ATCC25923 after 24 hrs by broth dilution method; type: functional; in short: as §3
Bacillus subtilis [30] = assay: Ratio of norfloxacin MIC to compound MIC for Bacillus subtilis ATCC6633 after 24 hrs by broth dilution method; type: functional

| SMILES | MIC (Staphylococcus aureus [1]) [µg/mL] | MIC [2] [µg/mL] | MIC (Bacillus subtilis [3]) [µg/mL] | MIC (Escherichia coli) [µg/mL] | MIC (Proteus vulgaris) [µg/mL] | MIC (Pseudomonas aeruginosa) [µg/mL] | MIC (Staphylococcus aureus [4]) [µg/mL] | MIC (Staphylococcus aureus [5]) [µg/mL] | MIC (Staphylococcus aureus [6]) [µg/mL] | MIC (Staphylococcus aureus [7]) [µg/mL] | MIC (Staphylococcus aureus [8]) [µg/mL] | MIC (Staphylococcus aureus [9]) [µg/mL] | MIC (Staphylococcus aureus [10]) [µg/mL] | MIC (Staphylococcus aureus [11]) [µg/mL] | MIC (Staphylococcus aureus [12]) [µg/mL] | Ratio (Staphylococcus aureus [13]) | viability at 72 h, 8 ug/ml [15] [%] | IC50 (RAW264.7) [µg/mL] | selectivity ratio [16] | selectivity ratio [23] | further results |
| --- | --- | --- | --- | --- | --- | --- | --- | --- | --- | --- | --- | --- | --- | --- | --- | --- | --- | --- | --- | --- | --- |
| COc1cc(/C=C/c2ccccc2F)c(C(=O)O)c(O)c1CC=C(C)C | 4 (≈ 11.2 µM) | 1 (≈ 2.81 µM) | 0.5 (≈ 1.4 µM) | 64 (≈ 180 µM) | > 64 | > 64 | 1 (≈ 2.81 µM) | 2 (≈ 5.61 µM) | 0.5 (≈ 1.4 µM) | 2 (≈ 5.61 µM) | 0.5 (≈ 1.4 µM) | 1 (≈ 2.81 µM) | 2 (≈ 5.61 µM) | 2 (≈ 5.61 µM) | 2 (≈ 5.61 µM) | 64 | 92.7 | 24.7 (≈ 69.3 µM) | 6.17 | 6.17 | Ratio [14]: 8; selectivity ratio [17]: 6.17; selectivity ratio [18]: 6.17; selectivity ratio [19]: 6.17; selectivity ratio [20]: 6.17; selectivity ratio [21]: 6.17; selectivity ratio [22]: 6.17; selectivity ratio [24]: 6.17; selectivity ratio [25]: 12.3; selectivity ratio [26]: 12.3; selectivity ratio [27]: 12.3 |
| COc1cc(/C=C/c2cccc(F)c2)c(C(=O)O)c(O)c1CC=C(C)C | 4 (≈ 11.2 µM) | 2 (≈ 5.61 µM) | 0.5 (≈ 1.4 µM) | > 128 | > 64 | > 64 | 1 (≈ 2.81 µM) | 2 (≈ 5.61 µM) | 2 (≈ 5.61 µM) | 2 (≈ 5.61 µM) | 0.5 (≈ 1.4 µM) | 1 (≈ 2.81 µM) | 0.5 (≈ 1.4 µM) | 1 (≈ 2.81 µM) | 1 (≈ 2.81 µM) | 64 | 91.7 | 20.2 (≈ 56.6 µM) | 5.04 | 5.04 | Ratio [14]: 8; selectivity ratio [17]: 5.04; selectivity ratio [18]: 5.04; selectivity ratio [19]: 5.04; selectivity ratio [20]: 5.04; selectivity ratio [21]: 5.04; selectivity ratio [22]: 5.04; selectivity ratio [24]: 5.04; selectivity ratio [25]: 40.3; selectivity ratio [26]: 20.2; selectivity ratio [27]: 20.2 |
| COc1cc(/C=C/c2ccc(C(F)(F)F)cc2)c(C(=O)O)c(O)c1CC=C(C)C | 2 (≈ 4.92 µM) | 2 (≈ 4.92 µM) | 1 (≈ 2.46 µM) | > 128 | > 64 | > 64 | 2 (≈ 4.92 µM) | 0.5 (≈ 1.23 µM) | 0.5 (≈ 1.23 µM) | 8 (≈ 19.7 µM) | 0.5 (≈ 1.23 µM) | 1 (≈ 2.46 µM) | 4 (≈ 9.84 µM) | 0.5 (≈ 1.23 µM) | 2 (≈ 4.92 µM) | 1 | 90.6 | 25.7 (≈ 63.3 µM) | 12.9 | 12.9 | Ratio [28]: 64; Ratio (Staphylococcus aureus [29]): 8; selectivity ratio [17]: 12.9; selectivity ratio [18]: 12.9; selectivity ratio [19]: 12.9; selectivity ratio [20]: 12.9; selectivity ratio [21]: 12.9; selectivity ratio [22]: 12.9; selectivity ratio [24]: 12.9; selectivity ratio [25]: 6.43; selectivity ratio [26]: 51.4; selectivity ratio [27]: 12.9 |
| COc1cc(/C=C/c2ccc(F)cc2F)c(C(=O)O)c(O)c1CC=C(C)C | 1 (≈ 2.67 µM) | 0.5 (≈ 1.34 µM) | 2 (≈ 5.34 µM) | > 128 | > 64 | > 64 | 2 (≈ 5.34 µM) | 2 (≈ 5.34 µM) | 0.5 (≈ 1.34 µM) | 2 (≈ 5.34 µM) | 1 (≈ 2.67 µM) | 1 (≈ 2.67 µM) | 2 (≈ 5.34 µM) | 1 (≈ 2.67 µM) | 2 (≈ 5.34 µM) | 64 | 94.4 | 46.5 (≈ 124 µM) | 46.5 | 46.5 | Ratio (Bacillus subtilis [30]): 8; selectivity ratio [24]: 46.5; selectivity ratio [25]: 23.3; selectivity ratio [26]: 46.5; selectivity ratio [27]: 23.3 |
